Broadly, the MIC50 is an inhibitory concentration at the 50% level, which refers to growth in some studies and to a panel of isolates in others. The MIC90 is the lowest concentration that inhibits either 90% of growth or 90% of the strains tested, depending on the study.

≈ marks a conversion by molar mass, not a printed value.

Data set [1] has as its system Mycobacterium tuberculosis. The data set can be described thus: Antitubercular activity against non-replicating Mycobacterium tuberculosis H37Rv expressing luxCDAB assessed as inhibition of bacterial growth incubated for 7 days under hypoxia conditions followed by incubation in normoxia conditions for 5 days by luminescence based analysis. It counts as functional. The note with it: 288 h, time 12 day.

A short description of data set [2]: Metabolic stability of the compound in CD-1 mouse liver microsomes assessed as parent compound remaining at 5 uM preincubated for 5 mins followed by NADPH addition and measured after 30 mins by LC-TOF/MS analysis. The class given is ADME, Microsome. The note with it: time 35 min, read-out: Stability. Summed up:
(§1)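 Mouse liver microsomes incubated with compound in the presence of NADPH. Read-out is % parent compound remaining after 30 min.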

Data set [3] can be described thus: Metabolic stability of the compound in CD-1 mouse liver microsomes at 5 uM by LC-TOF/MS analysis. The class given is ADME, Microsome. Summed up: as §1
For orientation: Liver microsomes are a subcellular fraction often used to study metabolism.

For `c1ccc2c(Nc3ccncc3)nc(-c3cnccn3)nc2c1`, in data set [1], the MIC50 amounted to 1 µM (≈ 0.3 µg/mL) and the MIC90 was over 10 µM.

With `COc1cncc(-c2nc(Nc3ccncc3)c3ccccc3n2)n1`, in data set [1], the MIC50 was 5 µM (≈ 1.65 µg/mL) and the MIC90 is over 10 µM.

Turning to `COc1cccc(-c2nc(Nc3ccncc3)c3ccccc3n2)n1`, in data set [1], the MIC50 came out at 5 µM (≈ 1.65 µg/mL) and the MIC90 is over 10 µM.

With `Cc1cccc(-c2nc(Nc3ccc4nn(C)cc4c3)c3ccccc3n2)n1`, in data set [1], the MIC50 is under 0.3 µM and the MIC90 was determined as 1.3 µM (≈ 0.476 µg/mL).

`Cc1csc(-c2nc(Nc3ccncc3)c3ccccc3n2)n1`: in data set [1], the MIC50 was over 10 µM and the MIC90 was over 10 µM.

Regarding `Cc1cccc(-c2nc(Nc3ccc4ncn(C)c4c3)c3ccccc3n2)n1`, in data set [1], the MIC50 worked out at 0.3 µM (≈ 0.11 µg/mL) and the MIC90 is over 10 µM.

Turning to `c1cncc(-c2nc(Nc3ccncc3)c3ccccc3n2)c1`, in data set [1], the MIC50 is over 10 µM and the MIC90 is over 10 µM.

Regarding `Cc1cccc(-c2nc(Nc3ccc4ncoc4c3)c3ccccc3n2)n1`, in data set [1], the MIC50 amounted to 0.3 µM (≈ 0.106 µg/mL) and the MIC90 amounted to 5 µM (≈ 1.77 µg/mL).

Turning to `Cc1cccc(-c2cc3ccccc3c(Nc3ccncc3)n2)n1`, in data set [1], the MIC50 came to 1 µM (≈ 0.312 µg/mL) and the MIC90 is over 10 µM.

As for `CSc1cccc(Nc2nc(-c3cccc(C)n3)nc3ccccc23)c1`, in data set [1], the MIC50 was under 0.3 µM and the MIC90 is 1.3 µM (≈ 0.466 µg/mL).

Turning to `Cc1cccc(-c2nc(Nc3ccncc3)c3cc(O)ccc3n2)n1`, in data set [1], the MIC50 turned out to be 1 µM (≈ 0.329 µg/mL) and the MIC90 was found to be 2.5 µM (≈ 0.823 µg/mL). Further, the remaining at 0.5 h, 5 µM in data set [2] was 20%. For the same molecule, the Stability result in data set [3] is recorded as “Stable”.

As for `Cc1cc(-c2nc(Nc3ccncc3)c3ccccc3n2)cs1`, in data set [1], the MIC50 was over 10 µM and the MIC90 is over 10 µM.

For `Clc1cccc(-c2nc(Nc3ccncc3)c3ccccc3n2)n1`, in data set [1], the MIC50 was under 1 µM and the MIC90 was under 1 µM. In addition, the remaining at 0.5 h, 5 µM in data set [2] was 18%. For the same molecule, the Stability entry in data set [3] was “Stable”.

As for `Cc1cccc(-c2cc(Nc3ccncc3)c3ccccc3n2)n1`, in data set [1], the MIC50 worked out at 2.5 µM (≈ 0.781 µg/mL) and the MIC90 was over 10 µM.

With `Clc1cccc(-c2nc(Nc3ccncc3)c3ccccc3n2)c1`, in data set [1], the MIC50 is over 10 µM and the MIC90 is over 10 µM.

For the molecule `COc1ccc2nc(-c3cccc(C)n3)nc(Nc3ccncc3)c2c1`, in data set [1], the MIC50 was under 1 µM and the MIC90 is under 1 µM. In addition, the remaining at 0.5 h, 5 µM in data set [2] came to 23%. Besides, the Stability result in data set [3] is on record as “Stable”.

Take `c1ccc2c(Nc3ccncc3)nc(-c3ccc4c(c3)OCO4)nc2c1`: in data set [1], the MIC50 was over 10 µM and the MIC90 is over 10 µM.

In the case of `Cc1cccc(-c2nc(Nc3ccc4c(cnn4C)c3)c3ccccc3n2)n1`, in data set [1], the MIC50 was under 0.3 µM and the MIC90 stood at 1.3 µM (≈ 0.476 µg/mL). In data set [2], the remaining at 0.5 h, 5 µM turned out to be 9%. Besides, the Stability entry in data set [3] is on record as “Stable”.

Consider `Cc1cccc(-c2nc(Nc3ccc4ncccc4c3)c3ccccc3n2)n1`, for which, in data set [1], the MIC50 was determined as 0.3 µM (≈ 0.109 µg/mL) and the MIC90 amounted to 5 µM (≈ 1.82 µg/mL).

As to `Cc1cccc(-c2nc(Nc3ccc4ncsc4c3)c3ccccc3n2)n1`, in data set [1], the MIC50 is under 0.3 µM and the MIC90 was found to be 1.3 µM (≈ 0.48 µg/mL).

Turning to `Cc1cccc(-c2nc(C)cc(Nc3ccncc3)n2)n1`, in data set [1], the MIC50 was under 1 µM and the MIC90 is over 10 µM.

As for `Fc1cccc(-c2nc(Nc3ccncc3)c3ccccc3n2)c1`, in data set [1], the MIC50 was over 10 µM and the MIC90 is over 10 µM.

As to `c1cnc(-c2nc(Nc3ccncc3)c3ccccc3n2)nc1`, in data set [1], the MIC50 is 2.5 µM (≈ 0.751 µg/mL) and the MIC90 is over 10 µM.

On to `Cn1ccc(-c2nc(Nc3ccncc3)c3ccccc3n2)n1`, for which, in data set [1], the MIC50 is over 10 µM and the MIC90 is over 10 µM.

`Cc1cccc(-c2nc(Nc3ccc4[nH]ccc4c3)c3ccccc3n2)n1`: in data set [1], the MIC50 was 1.3 µM (≈ 0.457 µg/mL) and the MIC90 was found to be 1.3 µM (≈ 0.457 µg/mL).

As to `Cc1cc(Nc2nc(-c3cccc(C)n3)nc3ccccc23)ccn1`, in data set [1], the MIC50 is under 0.3 µM and the MIC90 came to 1.3 µM (≈ 0.426 µg/mL).
